In ChEMBL document CHEMBL1129534, “Antitumor agents. 163. Three-dimensional quantitative structure-activity relationship study of 4'-O-demethylepipodophyllotoxin analogs using the modified CoMFA/q2-GRS approach” (J Med Chem, 1996) one finds Protein-DNA complex formation data, which are given here for 23 molecules.

Where “and” joins values, the source holds several entries; their conditions need not be identical. Identical values can stand only once.

The assay deals with DNA topoisomerase II (Homo sapiens) (UniProt P11388+Q02880). Briefly: Compound tested for ability to form a cellular covalent topoisomerase II-DNA complex. It is filed as functional. In short, it runs like this: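 Read-out is intracellular covalent topoisomerase II–DNA complex formation, scored as the percentage of cellular protein–DNA complex formed (PCPDCF). For CoMFA modelling the values were transformed to ln(PCPDCF + 1).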

The molecule `COC(=O)c1cc(N[C@@H]2c3cc4c(cc3[C@@H](c3cc(OC)c(O)c(OC)c3)[C@H]3C(=O)OC[C@@H]32)OCO4)cc(C(=O)OC)c1` displayed a Protein-DNA complex formation of 50%.
Regarding `COc1cc([C@@H]2c3cc4c(cc3[C@@H](Nc3cccnc3)[C@H]3COC(=O)[C@H]23)OCO4)cc(OC)c1O`, the Protein-DNA complex formation was 148%.
`COc1cc([C@@H]2c3cc4c(cc3[C@@H](NC(=O)c3cccc(F)c3)[C@H]3COC(=O)[C@H]23)OCO4)cc(OC)c1O` registered a Protein-DNA complex formation of 116%.
For the molecule `COc1cc([C@@H]2c3cc4c(cc3[C@@H](Nc3ccc(Oc5ccccc5)cc3)[C@H]3COC(=O)[C@H]23)OCO4)cc(OC)c1O`, the Protein-DNA complex formation is 97%.
The value for `COc1cc([C@@H]2c3cc4c(cc3[C@@H](OC(=O)c3cccc(N)c3)[C@H]3COC(=O)[C@H]23)OCO4)cc(OC)c1O` was 100%; that for `COc1cc([C@@H]2c3cc4c(cc3[C@@H](Nc3ccc5c(c3)OCCO5)[C@H]3COC(=O)[C@H]23)OCO4)cc(OC)c1O` was 279%; that for `CCOC(=O)c1ccc(N[C@@H]2c3cc4c(cc3[C@@H](c3cc(OC)c(O)c(OC)c3)[C@H]3C(=O)OC[C@@H]32)OCO4)cc1` was 207%.
To `COc1cc([C@@H]2c3cc4c(cc3[C@@H](NC(=O)c3ccccc3)[C@H]3COC(=O)[C@H]23)OCO4)cc(OC)c1O` belongs 177%; to `COc1cc(CN[C@@H]2c3cc4c(cc3[C@@H](c3cc(OC)c(O)c(OC)c3)[C@H]3C(=O)OC[C@@H]32)OCO4)cc(OC)c1`, 144%.
Take `COc1cc([C@@H]2c3cc4c(cc3[C@@H](NCCO)[C@H]3COC(=O)[C@H]23)OCO4)cc(OC)c1O`: the Protein-DNA complex formation worked out at 121%.
The value for `COc1cc([C@@H]2c3cc4c(cc3[C@@H](Nc3cc(N)ccc3O)[C@H]3COC(=O)[C@H]23)OCO4)cc(OC)c1O` was 11%; that for `COc1cc([C@@H]2c3cc4c(cc3[C@@H](OC(=O)c3ccc(N)cc3)[C@H]3COC(=O)[C@H]23)OCO4)cc(OC)c1O` was 94%; that for `COc1cc([C@@H]2c3cc4c(cc3[C@@H](Nc3cccc(C(C)=O)c3)[C@H]3COC(=O)[C@H]23)OCO4)cc(OC)c1O` was 150%.
Take `COc1cc([C@@H]2c3cc4c(cc3[C@@H](NCCN(C)C)[C@H]3COC(=O)[C@H]23)OCO4)cc(OC)c1O`: the Protein-DNA complex formation is 183% and 203%.
The molecule `COc1cc([C@@H]2c3cc4c(cc3[C@@H](Nc3cc(C(F)(F)F)cc(C(F)(F)F)c3)[C@H]3COC(=O)[C@H]23)OCO4)cc(OC)c1O` displayed a Protein-DNA complex formation of 21%.
Take `COc1cc([C@@H]2c3cc4c(cc3[C@@H](Nc3cc(F)cc(F)c3)[C@H]3COC(=O)[C@H]23)OCO4)cc(OC)c1O`: the Protein-DNA complex formation was 115%.
The value for `COc1cc([C@@H]2c3cc4c(cc3[C@@H](NC(=O)c3cccc(C#N)c3)[C@H]3COC(=O)[C@H]23)OCO4)cc(OC)c1O` was 149%.
`COc1cc([C@@H]2c3cc4c(cc3[C@@H](NC(=O)c3ccccc3O)[C@H]3COC(=O)[C@H]23)OCO4)cc(OC)c1O` yielded a Protein-DNA complex formation of 160%.
To `COc1cc([C@@H]2c3cc4c(cc3[C@@H](Nc3cc(OC)c(OC)c(OC)c3)[C@H]3COC(=O)[C@H]23)OCO4)cc(OC)c1O` belongs 47%; to `COc1cc([C@@H]2c3cc4c(cc3[C@@H](N)[C@H]3COC(=O)[C@H]23)OCO4)cc(OC)c1O`, 36.4%.
Turning to `COc1cc([C@@H]2c3cc4c(cc3[C@@H](Nc3ccc(F)cc3)[C@H]3COC(=O)[C@H]23)OCO4)cc(OC)c1O`, the Protein-DNA complex formation was 213%.
Consider `COc1cc([C@@H]2c3cc4c(cc3[C@@H](NC(=O)c3ccccc3F)[C@H]3COC(=O)[C@H]23)OCO4)cc(OC)c1O`, for which the Protein-DNA complex formation stood at 128%.
To `COc1cc([C@@H]2c3cc4c(cc3[C@@H](NC(=O)c3ccc(C(C)=O)cc3)[C@H]3COC(=O)[C@H]23)OCO4)cc(OC)c1O` belongs 124%.
